Source: ChEMBL document CHEMBL4196210, “Depsipeptides Featuring a Neutral P1 Are Potent Inhibitors of Kallikrein-Related Peptidase 6 with On-Target Cellular Activity” (J Med Chem, 2018)
The source made the active and inactive calls. The calls are words filed in the database; no cut-off is given here.

What was measured:
[1] = target: Trypsin (Homo sapiens, UniProt P07477+P07478+P35030); assay: Inhibition of trypsin (unknown origin) pre-incubated for 30 mins before N-Boc-FSR-AMC substrate addition and measured after 30 mins; type: protein assay
[2] = target: Coagulation factor X (Homo sapiens, UniProt P00742); assay: Inhibition of factor 10a (unknown origin) pre-incubated for 30 mins before N-Boc-FSR-AMC substrate addition and measured after 30 mins
Outline: (§1)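 Inhibitor (1:2 or 1:3 dilutions) or 2% DMSO for 30 min at rt, then N-Boc-FSR-AMC at 20 µM final. Fluorescence (ex 350/em 440) read every 60 s for 30 min. Slopes normalized to DMSO for dose-response; triplicates.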

[3] = target: Prothrombin (Homo sapiens, UniProt P00734); assay: Inhibition of thrombin (unknown origin) pre-incubated for 30 mins before N-Boc-FSR-AMC substrate addition and measured after 30 mins; outline: as §1
[4] = Stability in DMEM supplemented with 10% (v/v) fetal bovine serum at 10 uM at 37 degC assessed as half life by HPLC-MS method; type: physicochemical; conditions: cattle, DMEM with 10% (v/v) fetal bovine serum
Outline: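 Compound at 10 µM (0.2% DMSO) in DMEM with 10% FBS, 2 mM L-glutamine and 1% penicillin/streptomycin, plus 10 µM triazole internal standard, held at 37 °C. Sampled hourly to 10 h, then at 24 h, by HPLC-MS in SIM mode for parent and hydrolysis product.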

[5] = target: T1, Kallikrein-6 (Homo sapiens, UniProt Q92876); assay: Inhibition of KLK6 in human FaDu cells assessed as reduction in cell proliferation at 300 nM incubated for 48 hrs by BrdU incorporation assay; type: cell-based
Outline: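 FaDu cells treated daily for 48 h. Proliferation read as BrdU incorporation; average of 5 independent experiments ± standard deviation.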

[6] = target: T1, Kallikrein-6; assay: Inhibition of recombinant human KLK6 assessed as Kinact/Ki ratio using Boc-QAR-AMC substrate
[7] = target: T1, Kallikrein-6; assay: Inhibition of human KLK6 expressed in baculovirus/insect cell line system using Abz-KLRSSKQ-EDDnp substrate
[8] = target: T2, Kallikrein-14 (Homo sapiens, UniProt Q9P0G3); assay: Inhibition of KLK14 (unknown origin) expressed in Pichia pastoris pre-incubated for 10 mins before Boc-ValProArg-AMC substrate addition and measured after 30 mins by fluorescence based assay
T2 sequence (Q9P0G3 whole entry): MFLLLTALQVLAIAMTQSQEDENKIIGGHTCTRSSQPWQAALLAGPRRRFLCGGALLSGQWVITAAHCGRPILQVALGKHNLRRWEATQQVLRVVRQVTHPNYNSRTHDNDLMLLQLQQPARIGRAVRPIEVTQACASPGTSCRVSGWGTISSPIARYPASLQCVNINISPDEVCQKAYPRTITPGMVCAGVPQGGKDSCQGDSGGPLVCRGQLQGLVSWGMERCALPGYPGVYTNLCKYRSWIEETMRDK

[9] = target: T3, Kallikrein-13 (Homo sapiens, UniProt Q9UKR3); assay: Inhibition of KLK13 (unknown origin) expressed in Pichia pastoris pre-incubated for 10 mins before Boc-ValProArg-AMC substrate addition and measured after 30 mins by fluorescence based assay
T3 sequence (Q9UKR3 whole entry): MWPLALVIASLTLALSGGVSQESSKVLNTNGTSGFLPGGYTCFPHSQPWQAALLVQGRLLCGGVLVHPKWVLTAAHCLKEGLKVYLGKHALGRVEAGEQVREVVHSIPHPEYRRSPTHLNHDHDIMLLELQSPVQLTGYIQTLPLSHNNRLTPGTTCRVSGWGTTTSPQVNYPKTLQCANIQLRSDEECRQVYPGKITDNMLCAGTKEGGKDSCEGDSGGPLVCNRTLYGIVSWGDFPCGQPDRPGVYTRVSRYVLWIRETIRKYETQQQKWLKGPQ

[10] = target: Kallikrein-7 (Homo sapiens, UniProt P49862); assay: Inhibition of KLK7 (unknown origin) expressed in Pichia pastoris pre-incubated for 10 mins before Leu-Leu-Val-Tyr-AMC substrate addition and measured after 30 mins by fluorescence based assay
Outline: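 KLK7 at 33 nM final in 100 mM phosphate, 0.01% Tween-20, pH 8.5, with inhibitor (1:3 dilutions) or 2% DMSO for 10 min at rt. Reaction started with Leu-Leu-Val-Tyr-AMC at 500 µM final. Fluorescence (ex 380/em 460) read every 60 s for 30 min. Triplicates.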

[11] = target: T4, Kallikrein-5 (Homo sapiens, UniProt Q9Y337); assay: Inhibition of KLK5 (unknown origin) expressed in Pichia pastoris pre-incubated for 10 mins before Boc-ValProArg-AMC substrate addition and measured after 30 mins by fluorescence based assay
T4 sequence (Q9Y337 whole entry): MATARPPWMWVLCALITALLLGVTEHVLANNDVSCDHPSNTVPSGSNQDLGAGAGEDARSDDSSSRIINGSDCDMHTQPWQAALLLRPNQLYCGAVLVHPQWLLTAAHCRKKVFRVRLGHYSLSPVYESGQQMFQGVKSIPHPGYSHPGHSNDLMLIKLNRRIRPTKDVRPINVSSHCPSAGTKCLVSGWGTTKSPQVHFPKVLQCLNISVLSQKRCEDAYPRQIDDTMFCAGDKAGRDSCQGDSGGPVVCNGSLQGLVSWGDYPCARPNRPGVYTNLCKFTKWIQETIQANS

[12] = target: T5, Kallikrein-8 (Homo sapiens, UniProt O60259); assay: Inhibition of KLK8 (unknown origin) expressed in Pichia pastoris pre-incubated for 10 mins before Boc-ValProArg-AMC substrate addition and measured after 30 mins by fluorescence based assay
T5 sequence (O60259 whole entry): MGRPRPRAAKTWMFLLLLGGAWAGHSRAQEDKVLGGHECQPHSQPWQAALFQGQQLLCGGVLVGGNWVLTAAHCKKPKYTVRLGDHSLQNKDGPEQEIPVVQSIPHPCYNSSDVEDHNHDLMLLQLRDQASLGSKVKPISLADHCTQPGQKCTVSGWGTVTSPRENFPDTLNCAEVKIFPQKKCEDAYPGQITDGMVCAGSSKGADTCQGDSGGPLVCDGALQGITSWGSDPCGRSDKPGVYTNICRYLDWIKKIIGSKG

Sequence of Coagulation factor X (P00742 41-179 limits assumed): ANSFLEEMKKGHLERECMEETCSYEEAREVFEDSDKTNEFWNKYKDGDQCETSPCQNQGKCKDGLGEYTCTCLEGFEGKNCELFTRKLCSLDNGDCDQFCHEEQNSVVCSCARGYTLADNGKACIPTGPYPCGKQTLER
Sequence of Coagulation factor X (P00742 235-488 limits assumed): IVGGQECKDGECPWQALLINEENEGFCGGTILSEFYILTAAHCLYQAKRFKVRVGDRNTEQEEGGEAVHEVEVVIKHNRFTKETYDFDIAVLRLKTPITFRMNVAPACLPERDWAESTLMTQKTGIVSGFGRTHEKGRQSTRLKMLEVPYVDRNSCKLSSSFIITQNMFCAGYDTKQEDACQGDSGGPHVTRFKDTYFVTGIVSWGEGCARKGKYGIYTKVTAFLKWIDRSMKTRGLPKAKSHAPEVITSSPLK
Sequence of Kallikrein-7 (P49862 whole entry): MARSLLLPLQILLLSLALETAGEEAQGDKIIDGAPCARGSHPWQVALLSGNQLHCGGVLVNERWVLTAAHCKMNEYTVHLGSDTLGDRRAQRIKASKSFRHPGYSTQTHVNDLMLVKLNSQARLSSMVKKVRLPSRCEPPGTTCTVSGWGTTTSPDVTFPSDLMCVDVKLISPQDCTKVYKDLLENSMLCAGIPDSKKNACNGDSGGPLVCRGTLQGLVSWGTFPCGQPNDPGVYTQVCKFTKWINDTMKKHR

SMILES: Cc1nn(-c2ccccc2)c(C)c1NC(=O)COC(=O)CCc1c(C)[nH]c2ccccc12
- IC50 [1]: > 200 µM

SMILES: Cc1nn(-c2ccccc2)c(C)c1NC(=O)CNC(=O)Cc1c(C)[nH]c2cc(C(=N)N)ccc12
- IC50 [1]: 2.5 µM

SMILES: Cc1nn(-c2ccccc2)c(C)c1NC(=O)COC(=O)Cn1c(C)nc2ccccc21
- IC50 [1]: > 200 µM

SMILES: NCc1ccc(NC(=O)c2c([O-])ccc[n+]2Cc2nccn2Cc2ccccc2)cc1
- IC50 [2]: > 50 µM
- IC50 [3]: > 50 µM
- IC50 [1]: 0.18 µM

SMILES: Cc1nn(-c2ccccc2)c(C)c1NC(=O)COC(=O)C(c1c(C)[nH]c2ccccc12)C(F)(F)F (centres undefined)
- IC50 [1]: > 200 µM

SMILES: Cc1nn(-c2ccccc2)c(C)c1NC(=O)COC(=O)Cc1c(C)[nH]c2ccncc12
- IC50 [1]: 25 µM

SMILES: Cc1nn(C)c(C)c1NC(=O)CNC(=O)Cc1c(C)[nH]c2cccnc12
- IC50 [1]: > 50 µM

SMILES: C#Cc1[nH]c2ccccc2c1CC(=O)OCC(=O)Nc1c(C)nn(-c2ccccc2)c1C
- IC50 [1]: > 200 µM

SMILES: C#Cc1cccc2[nH]c(C)c(CC(=O)OCC(=O)Nc3c(C)nn(-c4ccccc4)c3C)c12
- IC50 [1]: > 50 µM

SMILES: Cc1nn(-c2ccccc2)c(C)c1NC(=O)COC(=O)C(C)(C)c1c(C)[nH]c2ccccc12
- IC50 [1]: > 200 µM

SMILES: Cc1nn(-c2ccccc2)c(C)c1NC(=O)COC(=O)Cc1c(C)[nH]c2cccnc12
- IC50 [1]: 61 µM

SMILES: Cc1[nH]c2cccnc2c1CC(=O)NCC(=O)Nc1onc(-c2ccccc2)c1C
- IC50 [1]: 50 µM

SMILES: Cc1nn(-c2ccccc2)c(C)c1NC(=O)C(OC(=O)C(C)c1c(C)[nH]c2ccccc12)C(F)(F)F (centres undefined)
- half-life at 10 µM [4]: 101 min
- IC50 [1]: 61 µM

SMILES: Cc1nn(-c2ccccc2)c(C)c1NC(=O)C(NC(=O)Cc1c(C)[nH]c2ccccc12)C(F)(F)F (centres undefined)
- IC50 [1]: > 200 µM

SMILES: Cc1nn(-c2ccccc2)c(C)c1NC(=O)COC(=O)Cc1c(C)[nH]c2ccc(Cl)cc12
- IC50 [1]: 34 µM

SMILES: Cc1nn(-c2ccccc2)c(C)c1NC(=O)C(OC(=O)Cc1c(C)[nH]c2ccccc12)C(F)(F)F (centres undefined)
- half-life at 10 µM [4]: 25.5 min
- IC50 [1]: 0.38 µM

SMILES: Cc1nn(-c2ccccc2)c(C)c1NC(=O)CCOC(=O)Cc1c(C)[nH]c2ccccc12
- IC50 [1]: > 200 µM

SMILES: Cc1nn(-c2ccccc2)cc1NC(=O)CNC(=O)Cc1c(C)[nH]c2ccccc12
- IC50 [1]: > 200 µM

SMILES: Cc1nn(-c2ccccc2)c(C)c1NC(=O)COC(=O)Cc1c(C)[nH]c2ccc(C(=N)N)cc12
- IC50 [1]: 19 µM

SMILES: C#Cc1ccc2[nH]c(C)c(CC(=O)OCC(=O)Nc3c(C)nn(-c4ccccc4)c3C)c2c1
- IC50 [1]: 26 µM

SMILES: Cc1[nH]c2ccccc2c1CC(=O)OCC(=O)Nc1ccc(N2CCOCC2)cc1
- IC50 [1]: > 200 µM

SMILES: Cc1nn(-c2ccccc2)c(C)c1NC(=O)COC(=O)Cc1c(C)[nH]c2cccc(Cl)c12
- IC50 [1]: > 200 µM

SMILES: Cc1nn(-c2ccccc2)c(C)c1NC(=O)COC(=O)Nc1c(C)[nH]c2ccccc12
- Activity [5]: inactive

SMILES: Cc1nn(-c2ccccc2)c(C)c1NC(=O)COC(=O)Cn1c(=O)oc2ccccc21
- IC50 [2]: > 200 µM
- IC50 [3]: > 200 µM
- IC50 [1]: 190 µM

SMILES: Cc1nn(-c2ccccc2)c(C)c1NC(=O)COC(=O)Cc1c(C)[nH]c2ncccc12
- IC50 [1]: > 200 µM

SMILES: Cc1[nH]c2ccccc2c1CC(=O)OCC(=O)Nc1cncnc1
- IC50 [1]: > 200 µM

SMILES: Cc1nn(-c2ccccc2)c(C)c1NC(=O)COC(=O)Cn1c(C)cc2ccccc21
- IC50 [2]: > 200 µM
- half-life at 10 µM [4]: 33.6 min
- IC50 [3]: > 200 µM
- IC50 [1]: 38 to 70 µM

SMILES: Cc1nn(-c2ccccc2)c(C)c1NC(=O)COC(=O)Cc1c(C)[nH]c2cnccc12
- IC50 [1]: 0.33 µM

SMILES: Cc1nn(-c2ccccc2)c(C)c1NC(=O)COC(=O)Cn1c(C)csc1=O
- IC50 [2]: > 200 µM
- IC50 [3]: > 200 µM
- IC50 [1]: > 200 µM

SMILES: Cc1nn(-c2ccccc2)c(C)c1NC(=O)COC(=O)Cc1c(C)n(C)c2ccccc12
- IC50 [1]: > 200 µM

SMILES: Cc1nn(-c2ccccc2)c(C)c1NC(=O)COC(=O)Cn1cnc2ccccc2c1=O
- IC50 [2]: > 200 µM
- IC50 [3]: > 200 µM
- IC50 [1]: > 200 µM

SMILES: Cc1nn(-c2ccccc2)c(C)c1NC(=O)COC(=O)Cc1c[nH]c2ccccc12
- half-life at 10 µM [4]: 27 min
- IC50 [1]: 150 µM

SMILES: Cc1[nH]c2ccccc2c1CC(=O)NCC(=O)Nc1cnn(-c2ccccc2)c1C
- IC50 [1]: 34 µM

SMILES: O=C(Oc1cc(Cl)ccc1Cl)c1cc2cc(Cl)ccc2oc1=O
- Ratio [6]: 131 M⁻¹ s⁻¹

SMILES: C#Cc1ccc2c(CC(=O)OCC(=O)Nc3c(C)nn(-c4ccccc4)c3C)c(C)[nH]c2c1
- IC50 [1]: 24 µM

SMILES: Cc1nn(-c2ccccc2)c(C)c1NC(=O)COC(=O)Cc1ccccc1
- IC50 [2]: > 200 µM
- IC50 [3]: > 200 µM
- IC50 [1]: > 200 µM

SMILES: Cc1nn(-c2ccccc2)c(C)c1NC(=O)COC(=O)C(C)c1c(C)[nH]c2ccccc12 (centres undefined)
- half-life at 10 µM [4]: 912 min
- IC50 [1]: > 200 µM

SMILES: Cc1nn(-c2ccccc2)c(C)c1NC(=O)COC(=O)c1c(C)[nH]c2ccccc12
- IC50 [1]: > 200 µM

SMILES: Cc1nn(-c2ccccc2)c(C)c1NC(=O)COC(=O)Cc1c(C(C)C)[nH]c2ccccc12
- IC50 [1]: > 200 µM

SMILES: CC(C)C[C@H](NC(=O)[C@H](CCCNC(=N)N)NC(=O)c1ccc(Cl)cc1)C(N)=O
- Ki [7]: 1.5 µM

SMILES: Cc1nn(-c2ccccc2)c(C)c1NC(=O)COC(=O)Cc1c(C)[nH]c2cc(C(=N)N)ccc12
- IC50 [8]: 0.008 µM
- IC50 [9]: > 0.5 µM
- IC50 [10]: > 0.5 µM
- half-life at 10 µM [4]: 79.2 min
- IC50 [11]: 0.13 µM
- IC50 [12]: 0.21 µM
- IC50 [1]: < 0.001 µM
